{"source": "ChEMBL document CHEMBL5608193", "about": "“Discovery of bivalent small molecule degraders of cyclin-dependent kinase 7 (CDK7)” (Eur J Med Chem, 2024)", "key": {"[1]": {"biological_target": "CDK7/Cyclin H/MNAT1 (Homo sapiens, UniProt P50613)", "sequence (P51946 whole entry)": "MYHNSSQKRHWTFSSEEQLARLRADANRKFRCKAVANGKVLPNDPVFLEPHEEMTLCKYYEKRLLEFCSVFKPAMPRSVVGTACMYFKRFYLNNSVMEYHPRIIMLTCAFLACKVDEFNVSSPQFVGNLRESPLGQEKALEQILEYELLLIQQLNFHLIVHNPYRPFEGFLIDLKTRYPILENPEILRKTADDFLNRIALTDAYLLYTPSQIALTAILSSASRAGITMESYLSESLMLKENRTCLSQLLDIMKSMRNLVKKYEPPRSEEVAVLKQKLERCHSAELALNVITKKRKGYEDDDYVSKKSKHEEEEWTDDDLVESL", "sequence (P50613 whole entry)": "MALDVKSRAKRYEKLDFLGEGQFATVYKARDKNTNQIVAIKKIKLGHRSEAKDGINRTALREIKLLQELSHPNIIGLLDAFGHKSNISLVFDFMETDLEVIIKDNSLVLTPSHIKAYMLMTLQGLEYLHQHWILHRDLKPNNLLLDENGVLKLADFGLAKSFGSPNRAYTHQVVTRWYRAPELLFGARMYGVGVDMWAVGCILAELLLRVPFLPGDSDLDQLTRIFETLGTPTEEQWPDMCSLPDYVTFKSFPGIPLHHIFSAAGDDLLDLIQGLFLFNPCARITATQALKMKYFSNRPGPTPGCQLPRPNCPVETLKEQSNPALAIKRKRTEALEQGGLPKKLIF", "sequence (P51948 whole entry, further chain)": "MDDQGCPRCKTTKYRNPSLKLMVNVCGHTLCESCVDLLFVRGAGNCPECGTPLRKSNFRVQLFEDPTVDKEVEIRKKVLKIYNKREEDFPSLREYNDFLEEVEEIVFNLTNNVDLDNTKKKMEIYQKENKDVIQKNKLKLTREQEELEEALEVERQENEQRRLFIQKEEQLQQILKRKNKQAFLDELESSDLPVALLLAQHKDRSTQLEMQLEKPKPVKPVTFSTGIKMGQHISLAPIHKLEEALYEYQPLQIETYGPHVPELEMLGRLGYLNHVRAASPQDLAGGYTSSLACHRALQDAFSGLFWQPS", "assay": "Inhibition of CDK7/CycH/MNAT1 (unknown origin) assessed as change in TR-FRET ratio using Cdk7/9tide as substrate and ATP by in vitro Adapta Eu kinase assay", "assay_type": "protein-complex assay", "how_it_was_run": "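Adapta Eu kinase assay run at ThermoFisher on CDK7/Cyclin H/MNAT1 with ATP at Km.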"}, "[2]": {"biological_target": "T1, von Hippel-Lindau disease tumor suppressor/Cyclin-dependent kinase 7 (Homo sapiens) (UniProt P50613+P40337)", "T1 sequence (P40337 whole entry, looked up)": "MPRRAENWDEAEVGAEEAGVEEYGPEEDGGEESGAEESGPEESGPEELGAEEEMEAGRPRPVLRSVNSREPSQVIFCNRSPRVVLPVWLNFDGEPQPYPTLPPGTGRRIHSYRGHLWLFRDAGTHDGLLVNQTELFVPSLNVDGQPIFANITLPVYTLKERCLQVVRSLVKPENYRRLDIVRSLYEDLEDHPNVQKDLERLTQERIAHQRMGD", "T1 sequence (P50613 whole entry, looked up)": "as the sequence (P50613 whole entry) above", "assay": "PROTAC activity at CDK7/VHL in human Jurkat cells assessed as degradation of CDK7 at 1 uM measured after 16 hrs incubation by immunoblot analysis relative to control", "assay_type": "cell-based", "how_it_was_run": "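Jurkat cells given VHL-recruiting compounds at 0.1 or 1 μM for 16 h. RIPA lysis, BCA normalization, 4–20% SDS-PAGE, nitrocellulose transfer. CDK7 (1:1000) and β-actin probed overnight at 4 °C, IRDye secondaries, Odyssey detection. Quantified against control, mean ± SEM from three independent biological replicates.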"}, "[3]": {"biological_target": "T1, von Hippel-Lindau disease tumor suppressor/Cyclin-dependent kinase 7 (Homo sapiens)", "assay": "PROTAC activity at CDK7/VHL in human Jurkat cells assessed as degradation of CDK7 at 0.1 uM by immunoblot analysis", "assay_type": "cell-based", "details": "time 0.5-24 hrs, TDE = time-dependent effect", "how_it_was_run": "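Jurkat time course at 0.1 μM, lysates taken at set time points from 0.5 up to 24 h. CDK7 immunoblotted after RIPA lysis, SDS-PAGE and near-infrared detection with β-actin loading control.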"}, "[4]": {"biological_target": "T1, von Hippel-Lindau disease tumor suppressor/Cyclin-dependent kinase 7 (Homo sapiens)", "assay": "PROTAC activity at CDK7/VHL in human Jurkat cells assessed as degradation of CDK7 measured after 6 hrs incubation by immunoblot analysis", "assay_type": "cell-based", "details": "dose 10-5000 nM"}, "[5]": {"biological_target": "T1, von Hippel-Lindau disease tumor suppressor/Cyclin-dependent kinase 7 (Homo sapiens)", "assay": "PROTAC activity at CDK7/VHL in human A549 cells assessed as degradation of CDK7 measured at 0.1 to 5 uM measured after 6 hrs incubation by immunoblot analysis", "assay_type": "cell-based", "details": "dose 0.1-5 µM"}, "[6]": {"biological_target": "T1, von Hippel-Lindau disease tumor suppressor/Cyclin-dependent kinase 7 (Homo sapiens)", "assay": "PROTAC activity at CDK7/VHL in human Jurkat cells assessed as degradation of CDK7 in presence of 0.5 uM MG132 at 0.1 uM measured after 6 hrs incubation by immunoblot analysis", "assay_type": "cell-based", "how_it_was_run": "(§1)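 Jurkat cells pretreated 2 h with MG132, MLN-4924, YKL-5–167 or a VHL ligand, then given degrader for 6 h. CDK7 immunoblotted: RIPA lysis, SDS-PAGE, anti-CDK7 1:1000, IRDye secondaries.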"}, "[7]": {"biological_target": "T1, von Hippel-Lindau disease tumor suppressor/Cyclin-dependent kinase 7 (Homo sapiens)", "assay": "PROTAC activity at CDK7/VHL in human Jurkat cells assessed as degradation of CDK7 in presence of 1 uM MLN-4924 at 0.1 uM measured after 6 hrs incubation by immunoblot analysis", "assay_type": "cell-based", "how_it_was_run": "as §1"}, "[8]": {"biological_target": "von Hippel-Lindau disease tumor suppressor/Cyclin-dependent kinase 4 (Homo sapiens) (UniProt P11802+P40337)", "sequence (P11802 2-303 limits assumed)": "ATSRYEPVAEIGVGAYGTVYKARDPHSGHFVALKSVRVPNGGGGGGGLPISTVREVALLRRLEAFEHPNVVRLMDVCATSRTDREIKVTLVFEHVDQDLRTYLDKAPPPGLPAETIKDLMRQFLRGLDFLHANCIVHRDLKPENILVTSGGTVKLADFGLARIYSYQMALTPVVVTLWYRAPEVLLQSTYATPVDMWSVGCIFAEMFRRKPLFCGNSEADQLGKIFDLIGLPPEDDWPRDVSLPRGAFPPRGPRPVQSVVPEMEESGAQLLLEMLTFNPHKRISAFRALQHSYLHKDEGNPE", "sequence (P40337 whole entry partner)": "as the sequence (P40337 whole entry, looked up) above", "assay": "PROTAC activity at CDK4/VHL in human Jurkat cells assessed as degradation of CDK7 measured at 10 to 500 nM after 6 hrs incubation by Western blotting analysis", "assay_type": "cell-based", "details": "dose 10-500 nM"}, "[9]": {"biological_target": "von Hippel-Lindau disease tumor suppressor/Cyclin-dependent kinase 5 (Homo sapiens) (UniProt Q00535+P40337)", "sequence (P40337 whole entry, looked up)": "as above", "sequence (Q00535 whole entry, looked up)": "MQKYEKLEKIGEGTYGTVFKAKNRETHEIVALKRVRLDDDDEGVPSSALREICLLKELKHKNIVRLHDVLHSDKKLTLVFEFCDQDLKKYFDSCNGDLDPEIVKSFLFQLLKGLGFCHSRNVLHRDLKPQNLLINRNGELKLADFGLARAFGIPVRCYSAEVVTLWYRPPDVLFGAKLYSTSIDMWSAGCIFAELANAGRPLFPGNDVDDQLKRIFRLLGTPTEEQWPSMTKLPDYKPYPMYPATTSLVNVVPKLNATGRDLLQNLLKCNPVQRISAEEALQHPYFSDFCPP", "assay": "PROTAC activity at CDK5/VHL in human Jurkat cells assessed as degradation of CDK7 measured at 10 to 500 nM after 6 hrs incubation by Western blotting analysis", "assay_type": "cell-based", "details": "dose 10-500 nM"}, "[10]": {"biological_target": "von Hippel-Lindau disease tumor suppressor/Cyclin-dependent kinase 8 (Homo sapiens) (UniProt P49336+P40337)", "sequence (P40337 whole entry, looked up)": "as the sequence (P40337 whole entry, looked up) above", "sequence (P49336 whole entry, looked up)": "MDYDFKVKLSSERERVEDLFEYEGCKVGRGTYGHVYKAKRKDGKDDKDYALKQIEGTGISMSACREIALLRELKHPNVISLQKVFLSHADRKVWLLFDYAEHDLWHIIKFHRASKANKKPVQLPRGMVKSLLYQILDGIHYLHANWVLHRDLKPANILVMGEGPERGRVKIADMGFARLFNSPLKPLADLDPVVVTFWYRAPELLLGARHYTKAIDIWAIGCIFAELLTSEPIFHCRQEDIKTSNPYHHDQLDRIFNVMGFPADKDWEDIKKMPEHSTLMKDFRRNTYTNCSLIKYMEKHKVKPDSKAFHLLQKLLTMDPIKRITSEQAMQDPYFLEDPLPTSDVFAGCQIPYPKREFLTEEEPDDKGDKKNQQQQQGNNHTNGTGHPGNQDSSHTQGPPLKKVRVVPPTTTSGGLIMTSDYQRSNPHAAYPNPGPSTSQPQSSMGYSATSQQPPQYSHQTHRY", "assay": "PROTAC activity at CDK8/VHL in human Jurkat cells assessed as degradation of CDK7 measured at 10 to 500 nM after 6 hrs incubation by Western blotting analysis", "assay_type": "cell-based", "details": "dose 10-500 nM"}, "[11]": {"biological_target": "T1, von Hippel-Lindau disease tumor suppressor/Cyclin-dependent kinase 7 (Homo sapiens)", "assay": "PROTAC activity at CDK7/VHL in human Jurkat cells assessed as degradation of CDK7 measured at 0.1 to 5 uM after 6 hrs incubation by Western blotting analysis", "assay_type": "cell-based", "details": "dose 0.1-5 µM", "how_it_was_run": "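Jurkat cells dosed across a concentration series up to 5 μM for 6 h. CDK7 immunoblot via RIPA lysis, 4–20% SDS-PAGE, IRDye secondaries. Quantified as mean ± SEM from three independent biological replicates.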"}, "[12]": {"biological_target": "T1, von Hippel-Lindau disease tumor suppressor/Cyclin-dependent kinase 7 (Homo sapiens)", "assay": "PROTAC activity at CDK7/VHL in human Jurkat cells assessed as degradation of MAT1 measured at 0.1 to 5 uM after 6 hrs incubation by Western blotting analysis", "assay_type": "cell-based", "details": "dose 0.1-5 µM", "how_it_was_run": "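Jurkat and OVCAR3 cells treated 6 h across a concentration series. Blots probed for CDK7, MAT1 (1:1000) and Cyclin H (1:1000) overnight at 4 °C, with β-actin control and IRDye secondaries.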"}, "[13]": {"biological_target": "von Hippel-Lindau disease tumor suppressor/LON peptidase N-terminal domain and RING finger protein 2 (Homo sapiens) (UniProt P40337+Q1L5Z9)", "sequence (P40337 whole entry, looked up, the tested form may be a part)": "as the sequence (P40337 whole entry, looked up) above", "sequence (Q1L5Z9 whole entry, looked up, the tested form may be a part)": "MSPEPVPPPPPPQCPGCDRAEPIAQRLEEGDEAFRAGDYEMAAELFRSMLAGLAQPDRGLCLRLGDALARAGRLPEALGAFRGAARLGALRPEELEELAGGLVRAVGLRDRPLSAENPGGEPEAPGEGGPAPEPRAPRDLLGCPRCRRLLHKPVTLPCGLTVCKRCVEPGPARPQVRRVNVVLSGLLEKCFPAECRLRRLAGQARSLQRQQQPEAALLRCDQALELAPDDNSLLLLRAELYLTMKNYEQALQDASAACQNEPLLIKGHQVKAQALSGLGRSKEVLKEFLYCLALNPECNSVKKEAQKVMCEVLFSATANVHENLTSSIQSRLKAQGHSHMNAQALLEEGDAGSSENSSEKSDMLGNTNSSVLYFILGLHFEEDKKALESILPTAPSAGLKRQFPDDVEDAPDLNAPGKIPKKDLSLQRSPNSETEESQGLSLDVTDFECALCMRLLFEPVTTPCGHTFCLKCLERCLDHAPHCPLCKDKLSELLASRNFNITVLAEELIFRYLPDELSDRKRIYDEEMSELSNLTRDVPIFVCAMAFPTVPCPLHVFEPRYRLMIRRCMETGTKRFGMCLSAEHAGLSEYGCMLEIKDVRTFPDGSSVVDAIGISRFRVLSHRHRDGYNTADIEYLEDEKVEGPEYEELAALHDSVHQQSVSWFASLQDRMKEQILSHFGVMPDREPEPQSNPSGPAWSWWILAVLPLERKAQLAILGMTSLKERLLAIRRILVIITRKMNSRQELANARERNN", "assay": "PROTAC activity at LONRF2/VHL in human Jurkat cells assessed as degradation of LONRF2 measured at 0.1 to 5 uM after 6 hrs incubation by Western blotting analysis", "assay_type": "cell-based", "details": "dose 0.1-5 µM"}, "[14]": {"test_system": "A549", "assay": "Antiproliferative activity against human A549 cells assessed as cell viability measured after 72 hrs by CellTiter-Glo assay", "assay_type": "functional, cell-based", "details": "A549, 72 h", "how_it_was_run": "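Cells grown in RPMI 1640 with 10% heat-inactivated FBS and penicillin/streptomycin at 37 °C, 5% CO2, mycoplasma-negative. Seeded at 10^4/ml. Compounds dispensed digitally from 10 mM or 1 mM DMSO stocks, DMSO equalized, triplicate wells. After 72 h, CellTiter-Glo added for 10–15 min at room temperature and luminescence read.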"}, "[15]": {"test_system": "Jurkat", "assay": "Potency index, ratio of YKL-5-167 IC50 to test compound IC50 for antiproliferative activity against human Jurkat cells assessed as cell viability measured after 72 hrs by CellTiter-Glo assay", "assay_type": "functional"}, "[16]": {"assay": "AUClast in male CD1 mouse at 3 mg/kg, IV measured upto 24 hrs by LC-MS/MS-39 analysis", "assay_type": "ADME, organism-based", "details": "in vivo", "how_it_was_run": "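Three male CD1 mice given a single 3 mg/kg intravenous dose. Plasma prepared on ice by centrifugation (2000 g, 5 min, 4 °C) within 15 min, held at about −70 °C. Acetonitrile precipitation, then LC-MS/MS quantitation. Mean ± SD, n=3.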"}, "[17]": {"assay": "Tmax in male CD1 mouse at 10 mg/kg, IP measured upto 24 hrs by LC-MS/MS-39 analysis", "assay_type": "ADME, organism-based", "details": "in vivo", "how_it_was_run": "(§2)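 Male CD1 mice, n=3, one 10 mg/kg intraperitoneal dose. Blood sampled at 0, 0.25, 0.5, 1, 2, 4, 6, 8 and 24 h. Kept on wet ice and spun to plasma (2000 g, 5 min, 4 °C) within 15 min, stored at about −70 °C. Protein precipitation with acetonitrile, then LC-MS/MS. Values are mean ± SD of three mice.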"}, "[18]": {"assay": "AUClast in male CD1 mouse at 10 mg/kg, IP measured upto 24 hrs by LC-MS/MS-39 analysis", "assay_type": "ADME, organism-based", "details": "in vivo", "how_it_was_run": "as §2"}}, "note": "Activity calls are given as the source filed them. The rule behind the calls is not given here."}
{"smiles": "Cc1ncsc1-c1ccc([C@H](C)NC(=O)[C@@H]2C[C@@H](O)CN2C(=O)[C@@H](NC(=O)CCCC#Cc2ccc(C(=O)Nc3n[nH]c4c3CN(C(=O)N[C@H](CN(C)C)c3ccccc3)C4(C)C)cc2)C(C)(C)C)cc1", "values": [{"measurement": "IC50", "setting": "[1]", "result": 20.1, "unit": "nM"}, {"measurement": "Activity", "setting": "[2]", "result": 95, "unit": "%"}, {"measurement": "Activity", "setting": "[3]", "result": "Tde"}, {"measurement": "Efficacy", "setting": "[4]", "result": "Dose-Dependent Effect"}, {"measurement": "Activity", "setting": "[5]", "result": "Dose-Dependent Effect"}, {"measurement": "Activity", "setting": "[6]", "result": "inactive"}, {"measurement": "Activity", "setting": "[7]", "result": "inactive"}, {"measurement": "Activity", "setting": "[8]", "result": "inactive"}, {"measurement": "Activity", "setting": "[9]", "result": "inactive"}, {"measurement": "Activity", "setting": "[10]", "result": "inactive"}, {"measurement": "Activity", "setting": "[11]", "result": "Active"}, {"measurement": "Activity", "setting": "[12]", "result": "Active"}, {"measurement": "Activity", "setting": "[13]", "result": "inactive"}, {"measurement": "IC50", "setting": "[14]", "result": 332, "unit": "nM"}, {"measurement": "Ratio", "setting": "[15]", "result": 7}, {"measurement": "AUClast", "setting": "[16]", "result": 6.12, "unit": "µM·h"}, {"measurement": "Tmax", "setting": "[17]", "result": 1, "unit": "h"}, {"measurement": "AUClast", "setting": "[18]", "result": 19.4, "unit": "µM·h"}]}
